System: A549 cells
Experiment: MTT cell viability, antiproliferative action on A549 cells
Type: cell-based
Conditions: Homo sapiens, A549, 72 h, read-out: % cell viability
Outline: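 A549 cells in DMEM with 10% FBS and 1% penicillin-streptomycin (37 °C, 5% CO₂) were grown to 90% confluence, seeded at 2.5 × 10⁴ cells/mL in 96-well plates and left 24 h. Dosing solutions at 25, 50 and 100 µg/mL in PBS/0.2% DMSO were added in triplicate, followed by 72 h incubation. MTT (5 mg/mL) was added for 4 h, then acid-isopropanol overnight. A570/620 was read; viability was blank-corrected relative to untreated controls.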

In the case of `CC(=O)O[C@H]1C(=O)[C@@]2(C)[C@H]([C@H](OC(=O)c3ccccc3)[C@]3(O)C[C@H](OC(=O)[C@H](O)[C@@H](NC(=O)c4ccccc4)c4ccccc4)C(C)=C1C3(C)C)[C@]1(OC(C)=O)CO[C@@H]1C[C@@H]2O` [PTX, paclitaxel], the viability at 25 µg/mL is reported as 31.2%, the viability at 50 µg/mL is reported as 26.5% and the viability at 100 µg/mL is reported as 20.2%.

Reference: article PMC10785664 (ACS Omega, 2023)
